Data taken from ChEMBL document CHEMBL4393677, “Comparative analysis of pyrimidine substituted aminoacyl-sulfamoyl nucleosides as potential inhibitors targeting class I aminoacyl-tRNA synthetases” (Eur J Med Chem, 2019).
The source made the active and inactive calls. The rule behind the calls is not given here.

Assays:
[1] = Stability of compound in Escherichia coli NCIB 8743 S30 extract assessed as compound degradation incubated for 1 hr n presence of 14C-labeled isoleucine and acetyl-CoA by liquid scintillation counting method; type: ADME, subcellular
In short: (§1)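 Inhibitor (5 μM stock) incubated at 37 °C up to 48 h with S30 extract (1:3), or with extract plus acetyl-CoA (10 mM stock) (1:1:3). Aliquots at set times added to aminoacylation mix (30 mM Tris pH 8.0, 1 mM DTT, tRNA, 3 mM ATP, 30 mM KCl, 8 mM MgCl₂, 10 μM ¹⁴C-isoleucine) at 37 °C; quenched after 1 min, ileRS activity by scintillation counting.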

Isoleucine--tRNA ligase = Isoleucine--tRNA ligase (Escherichia coli K-12, UniProt P00956); test: Inhibition of purified Escherichia coli BL21 (DE3) ileRS incubated for 10 mins in presence of 14C-labeled isoleucine by radiolabel transfer assay; conditions: read-out: Ki(app)
[2] = Stability of compound in Escherichia coli NCIB 8743 S30 extract assessed as compound degradation incubated for 48 hr in presence of 14C-labeled isoleucine and acetyl-CoA by liquid scintillation counting method; type: ADME, subcellular; in short: as §1
[3] = target: Isoleucine--tRNA ligase (Escherichia coli K-12) (UniProt P00956); test: Inhibition of ileRS in Escherichia coli NCIB 8743 S30 extract assessed as aminoacylation at 250 nM incubated for 5 mins in presence of 14C-labeled isoleucine by liquid scintillation counting method relative to control; parameters: scale not given: the % may be the effect or the level left
In short: (§2)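 S30 extract from cells grown in LB at 37 °C to OD600 1.2, sonicated, twice clarified; diluted 10-fold. Inhibitor (5 µM stock) preincubated 5 min with extract, then aminoacylation at 37 °C with 30 mM Tris pH 8.0, 1 mM DTT, 5 g/L tRNA, 3 mM ATP, 30 mM KCl, 8 mM MgCl₂, ¹⁴C-Ile 15 µM or ¹⁴C-Tyr 9.66 µM; quenched at 1 min, TCA filters counted. Activity relative to no-inhibitor extract; mean of three.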

[4] = target: Isoleucine--tRNA ligase (Escherichia coli K-12) (UniProt P00956); test: Inhibition of ileRS in Escherichia coli BL21 (DE3) pLysS S30 extract over expressing SUMO incubated for 5 to 60 mins in presence of 14C-labeled isoleucine and acetyl-CoA by liquid scintillation counting method
[5] = target: Isoleucine--tRNA ligase (Escherichia coli K-12) (UniProt P00956); test: Inhibition of ileRS in Escherichia coli BL21 (DE3) pLysS S30 extract over expressing YhhY incubated for 60 mins in presence of 14C-labeled isoleucine and acetyl-CoA by liquid scintillation counting method
[6] = target: Isoleucine--tRNA ligase (Escherichia coli K-12) (UniProt P00956); test: Inhibition of ileRS in Escherichia coli BL21 (DE3) pLysS S30 extract over expressing RimI incubated for 5 to 60 mins in presence of 14C-labeled isoleucine and acetyl-CoA by liquid scintillation counting method
[7] = target: T1, Tyrosine--tRNA ligase (Escherichia coli (strain K12)) (UniProt P0AGJ9); test: Inhibition of tyrRS in Escherichia coli BL21 (DE3) pLysS S30 extract over expressing RimI incubated for 5 to 60 mins in presence of 14C-labeled tyrosine by liquid scintillation counting method
T1 sequence (whole entry): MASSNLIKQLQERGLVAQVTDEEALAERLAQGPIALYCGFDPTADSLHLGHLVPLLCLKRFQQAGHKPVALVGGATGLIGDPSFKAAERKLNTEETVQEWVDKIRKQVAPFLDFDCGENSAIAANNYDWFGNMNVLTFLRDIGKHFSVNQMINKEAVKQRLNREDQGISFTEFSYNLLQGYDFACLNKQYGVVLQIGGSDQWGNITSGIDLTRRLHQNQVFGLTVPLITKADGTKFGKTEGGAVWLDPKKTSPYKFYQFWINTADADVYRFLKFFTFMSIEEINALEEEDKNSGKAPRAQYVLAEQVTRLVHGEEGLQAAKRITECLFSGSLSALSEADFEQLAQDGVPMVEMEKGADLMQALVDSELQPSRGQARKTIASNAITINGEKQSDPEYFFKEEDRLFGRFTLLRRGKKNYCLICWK

[8] = target: Leucine--tRNA ligase (Escherichia coli (strain K12)) (UniProt P07813); test: Inhibition of leuRS in Escherichia coli BL21 (DE3) pLysS S30 extract over expressing YhhY incubated for 5 mins in presence of 14C-labeled leucine by liquid scintillation counting method
[9] = target: Isoleucine--tRNA ligase (Escherichia coli K-12) (UniProt P00956); test: Inhibition of ileRS in Escherichia coli BL21 (DE3) pLysS S30 extract over expressing YhhY incubated for 5 mins in presence of 14C-labeled isoleucine and acetyl-CoA by liquid scintillation counting method
[10] = target: T1, Tyrosine--tRNA ligase (Escherichia coli (strain K12)); test: Inhibition of tyrRS in Escherichia coli BL21 (DE3) pLysS S30 extract over expressing SUMO incubated for 5 to 60 mins in presence of 14C-labeled tyrosine by liquid scintillation counting method
[11] = target: Isoleucine--tRNA ligase (Escherichia coli K-12) (UniProt P00956); test: Inhibition of ileRS in Escherichia coli BL21 (DE3) pLysS S30 extract over expressing RimL incubated for 5 to 60 mins in presence of 14C-labeled isoleucine and acetyl-CoA by liquid scintillation counting method
[12] = target: Leucine--tRNA ligase (Escherichia coli (strain K12)) (UniProt P07813); test: Inhibition of leuRS in Escherichia coli BL21 (DE3) pLysS S30 extract over expressing YhhY incubated for 60 mins in presence of 14C-labeled leucine by liquid scintillation counting method
[13] = Stability of compound in Escherichia coli BL21 (DE3) pLysS S30 extract assessed as compound degradation at 0.25 uM in presence of 14C-labeled isoleucine and acetyl-CoA by liquid scintillation counting method; type: ADME, subcellular
[14] = Stability of compound in Escherichia coli NCIB 8743 S30 extract assessed as compound degradation at 0.25 uM in presence of 14C-labeled isoleucine and acetyl-CoA by liquid scintillation counting method; type: ADME, subcellular; in short: as §1
Tyrosine--tRNA ligase = target: T2, Tyrosine--tRNA ligase (Escherichia coli (strain K12), UniProt P0AGJ9); test: Inhibition of purified Escherichia coli BL21 (DE3) tyrRS incubated for 10 mins in presence of 14C-labeled tyrosine by radiolabel transfer assay; conditions: read-out: Ki(app)
T2 sequence (P0AGJ9 whole entry): T1 sequence (whole entry)

[15] = target: T1, Tyrosine--tRNA ligase (Escherichia coli (strain K12)); test: Inhibition of tyrRS in Escherichia coli BL21 (DE3) pLysS S30 extract over expressing YhhY incubated for 5 to 60 mins in presence of 14C-labeled tyrosine by liquid scintillation counting method
[16] = target: T1, Tyrosine--tRNA ligase (Escherichia coli (strain K12)); test: Inhibition of tyrRS in Escherichia coli NCIB 8743 S30 extract assessed as aminoacylation at 250 nM incubated for 5 mins in presence of 14C-labeled tyrosine by liquid scintillation counting method relative to control; parameters: scale not given: the % may be the effect or the level left; in short: as §2
Leucine--tRNA ligase = Leucine--tRNA ligase (Escherichia coli (strain K12), UniProt P07813); test: Inhibition of purified Escherichia coli BL21 (DE3) leuRS incubated for 10 mins in presence of 14C-labeled leucine by radiolabel transfer assay; conditions: read-out: Ki(app)
[17] = target: T1, Tyrosine--tRNA ligase (Escherichia coli (strain K12)); test: Inhibition of tyrRS in Escherichia coli BL21 (DE3) pLysS S30 extract over expressing RimL incubated for 5 to 60 mins in presence of 14C-labeled tyrosine by liquid scintillation counting method relative to control

Sequence of Isoleucine--tRNA ligase (P00956 whole entry): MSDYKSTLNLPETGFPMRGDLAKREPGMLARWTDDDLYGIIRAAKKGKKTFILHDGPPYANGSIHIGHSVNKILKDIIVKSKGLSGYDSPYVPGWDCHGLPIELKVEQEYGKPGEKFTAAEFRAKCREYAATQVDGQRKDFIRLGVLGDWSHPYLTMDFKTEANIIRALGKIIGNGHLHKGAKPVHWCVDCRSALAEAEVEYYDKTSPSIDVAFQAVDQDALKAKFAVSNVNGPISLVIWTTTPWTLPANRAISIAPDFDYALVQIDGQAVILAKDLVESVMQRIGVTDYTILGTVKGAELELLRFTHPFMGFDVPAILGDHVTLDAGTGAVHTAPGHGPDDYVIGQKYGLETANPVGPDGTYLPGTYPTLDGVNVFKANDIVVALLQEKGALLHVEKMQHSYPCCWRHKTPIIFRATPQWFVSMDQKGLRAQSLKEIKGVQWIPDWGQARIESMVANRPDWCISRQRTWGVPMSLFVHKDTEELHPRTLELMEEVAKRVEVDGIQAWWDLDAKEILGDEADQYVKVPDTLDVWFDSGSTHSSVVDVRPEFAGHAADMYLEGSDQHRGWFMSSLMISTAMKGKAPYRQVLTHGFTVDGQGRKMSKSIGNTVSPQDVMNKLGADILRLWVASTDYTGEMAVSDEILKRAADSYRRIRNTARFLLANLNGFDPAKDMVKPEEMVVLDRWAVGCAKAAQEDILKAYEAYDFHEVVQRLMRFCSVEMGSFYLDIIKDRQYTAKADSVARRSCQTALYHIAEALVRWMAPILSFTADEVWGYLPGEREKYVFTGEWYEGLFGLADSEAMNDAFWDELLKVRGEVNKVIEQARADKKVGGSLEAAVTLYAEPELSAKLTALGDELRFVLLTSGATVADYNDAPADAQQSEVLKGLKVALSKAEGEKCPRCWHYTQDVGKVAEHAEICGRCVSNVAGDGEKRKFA
Sequence of Isoleucine--tRNA ligase (Escherichia coli K-12) (P00956 whole entry): as above
Sequence of Leucine--tRNA ligase (P07813 whole entry): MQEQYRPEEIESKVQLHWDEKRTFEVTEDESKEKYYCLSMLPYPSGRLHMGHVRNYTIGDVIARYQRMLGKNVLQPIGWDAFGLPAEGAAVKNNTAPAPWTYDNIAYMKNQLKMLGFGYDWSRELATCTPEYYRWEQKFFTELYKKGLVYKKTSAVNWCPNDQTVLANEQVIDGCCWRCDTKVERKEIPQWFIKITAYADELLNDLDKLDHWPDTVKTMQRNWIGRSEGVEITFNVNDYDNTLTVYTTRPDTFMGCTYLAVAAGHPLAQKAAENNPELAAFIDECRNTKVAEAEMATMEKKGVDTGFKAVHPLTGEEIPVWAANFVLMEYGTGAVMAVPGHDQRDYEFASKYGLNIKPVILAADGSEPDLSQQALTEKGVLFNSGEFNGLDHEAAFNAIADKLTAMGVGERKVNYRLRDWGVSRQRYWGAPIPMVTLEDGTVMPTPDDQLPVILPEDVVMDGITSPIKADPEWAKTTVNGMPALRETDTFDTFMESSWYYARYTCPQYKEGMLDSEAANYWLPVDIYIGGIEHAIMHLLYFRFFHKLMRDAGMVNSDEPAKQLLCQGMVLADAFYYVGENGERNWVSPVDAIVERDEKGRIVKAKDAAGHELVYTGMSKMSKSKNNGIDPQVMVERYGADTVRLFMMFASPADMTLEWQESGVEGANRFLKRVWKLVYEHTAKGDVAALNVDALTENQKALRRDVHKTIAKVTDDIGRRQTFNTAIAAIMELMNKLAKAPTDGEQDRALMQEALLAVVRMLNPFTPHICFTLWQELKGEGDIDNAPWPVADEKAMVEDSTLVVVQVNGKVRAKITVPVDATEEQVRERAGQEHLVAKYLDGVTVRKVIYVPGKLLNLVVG
Sequence of Leucine--tRNA ligase (Escherichia coli (strain K12)) (P07813 whole entry): as above

In the case of `CC[C@H](C)[C@H](N)C(=O)NS(=O)(=O)OC[C@H]1O[C@@H](n2ccc(=O)n(C)c2=O)[C@H](O)[C@@H]1O`, the Stability [1] is reported as “Stable”, the Ki (Isoleucine--tRNA ligase) is reported as 1040 nM and the Stability [2] is reported as “Stable”. The Activity [3] was 17 to 34%.
In the case of `CC[C@H](C)[C@H](N)C(=O)NS(=O)(=O)OC[C@H]1O[C@@H](n2ccc(N)nc2=O)[C@H](O)[C@@H]1O`, the Stability [1] is reported as “Stable”, the inhibition [4] is reported as “Active” and the Ki (Isoleucine--tRNA ligase) is reported as 17.2 nM. For the same compound, the inhibition [5] was “inactive”, the Stability [2] was “Stable” and the inhibition [6] was “Active”. The inhibition [7] was “Active”, the inhibition [8] was “Active” and the inhibition [9] was “Active”. The inhibition [10] was “Active”, the Activity [3] was 5 to 14% and the inhibition [11] was “inactive”. The inhibition [12] was “inactive”.
With `CC[C@H](C)[C@H](N)C(=O)NS(=O)(=O)OC[C@H]1O[C@@H](n2ccc(=O)[nH]c2=O)[C@H](O)[C@@H]1O` the Stability [1] was “Stable”, the inhibition [4] was “Active” and the Ki (Isoleucine--tRNA ligase) was 55 nM. For the same compound, the inhibition [5] was “inactive”, the Stability [2] was “Stable” and the inhibition [6] was “Active”. For the same compound, the inhibition [7] was “Active”, the Stability [13] was “Stable” and the inhibition [8] was “Active”. For the same compound, the inhibition [9] was “Active”, the inhibition [10] was “Active” and the Activity [3] was 5 to 14%. The Stability [14] was “Stable”, the inhibition [11] was “inactive” and the inhibition [12] was “inactive”.
With `CC[C@H](C)[C@H](N)C(=O)NS(=O)(=O)OC[C@H]1O[C@@H](n2cnc3c(N)ncnc32)[C@H](O)[C@@H]1O` the Stability [1] was “Stable”, the inhibition [4] was “Active” and the inhibition [5] was “inactive”. For the same compound, the Stability [2] was “Stable”, the inhibition [6] was “Active” and the inhibition [7] was “Active”. The Stability [13] was “Stable”, the inhibition [8] was “Active” and the inhibition [9] was “Active”. For the same compound, the inhibition [10] was “Active”, the Activity [3] was 0.05 to 1.8% and the Stability [14] was “Stable”. The inhibition [11] was “inactive” and the inhibition [12] was “Active”.
With `Nc1ccn([C@@H]2O[C@H](COS(=O)(=O)NC(=O)[C@@H](N)Cc3ccc(O)cc3)[C@@H](O)[C@H]2O)c(=O)n1` the Ki (Tyrosine--tRNA ligase) was 1480 nM, the inhibition [4] was “Active” and the inhibition [6] was “Active”. For the same compound, the inhibition [7] was “Active”, the inhibition [15] was “inactive” and the Activity [16] was “inactive”. The inhibition [10] was “Active”.
With `CC(C)C[C@H](N)C(=O)NS(=O)(=O)OC[C@H]1O[C@@H](n2ccc(N)nc2=O)[C@H](O)[C@@H]1O` the Ki (Leucine--tRNA ligase) was 9.8 nM, the inhibition [4] was “Active” and the inhibition [6] was “Active”. The inhibition [7] was “Active”, the inhibition [10] was “Active” and the inhibition [11] was “inactive”.
With `CC(C)C[C@H](N)C(=O)NS(=O)(=O)OC[C@H]1O[C@@H](n2cnc3c(N)ncnc32)[C@H](O)[C@@H]1O` the inhibition [4] was “Active”, the inhibition [6] was “Active” and the inhibition [7] was “Active”. The inhibition [10] was “Active” and the inhibition [11] was “inactive”.
With `Cn1c(=O)ccn([C@@H]2O[C@H](COS(=O)(=O)NC(=O)[C@@H](N)Cc3ccc(O)cc3)[C@@H](O)[C@H]2O)c1=O` the Ki (Tyrosine--tRNA ligase) was 149 nM and the Activity [16] was 37 to 62%.
For `N[C@@H](Cc1ccc(O)cc1)C(=O)NS(=O)(=O)OC[C@H]1O[C@@H](n2ccc(=O)[nH]c2=O)[C@H](O)[C@@H]1O`, the Ki (Tyrosine--tRNA ligase) was 43.4 nM, the inhibition [4] was “Active” and the inhibition [17] was “Active”. For the same compound, the inhibition [6] was “Active”, the inhibition [7] was “Active” and the inhibition [15] was “Active”. For the same compound, the Activity [16] was 37 to 62% and the inhibition [10] was “Active”.
In the case of `Nc1ncnc2c1ncn2[C@@H]1O[C@H](COS(=O)(=O)NC(=O)[C@@H](N)Cc2ccc(O)cc2)[C@@H](O)[C@H]1O`, the inhibition [4] is reported as “Active”, the inhibition [17] is reported as “Active” and the inhibition [6] is reported as “Active”. The inhibition [7] was “Active”, the inhibition [15] was “Active” and the Activity [16] was 0.05 to 1.8%. For the same compound, the inhibition [10] was “Active”.
For `CC(C)C[C@H](N)C(=O)NS(=O)(=O)OC[C@H]1O[C@@H](n2ccc(=O)[nH]c2=O)[C@H](O)[C@@H]1O`, the Ki (Leucine--tRNA ligase) was 20.8 nM, the inhibition [4] was “Active” and the inhibition [6] was “Active”. For the same compound, the inhibition [7] was “Active”, the inhibition [10] was “Active” and the inhibition [11] was “inactive”.
For `CC(C)C[C@H](N)C(=O)NS(=O)(=O)OC[C@H]1O[C@@H](n2ccc(=O)n(C)c2=O)[C@H](O)[C@@H]1O`, the Ki (Leucine--tRNA ligase) was 29.5 nM.
